Assay results from article PMC9734322 (Inflammation Research, 2022).

Legend:
ATP-induced paw edema = ATP-induced paw edema assay; type: in vivo, mice (Swiss Webster); settings: 10 mM ATP subplantar, phlogistic agent
Summary of the method: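 Male Swiss Webster mice (~30 g) were given test compound at 100, 500 or 1000 ng/kg i.p. 1 h before ATP (10 mM/paw subplantar, 20 µL), with 0.9% NaCl in the contralateral paw. Diclofenac 10 mg/kg i.p. was the positive control and saline the negative control. Paw volume was read by plethysmometer 60 min after ATP. Three experiments on different days; mean ± SD; one-way ANOVA/Tukey.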

P2X7R = settings: ATP concentration required for activation; cited from earlier work
[1] = system: carrageenan-induced peritonitis; test: Carrageenan-induced peritonitis, total and differential leukocyte count; type: in vivo, mice; settings: for % Mononuclear cells / % Neutrophils: mean ± SD
Summary of the method: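 Mice were pretreated i.p. (100 µL) with test compound or dexamethasone 10 mg/kg, then given carrageenan 10 mg/kg i.p. 1 h later; PBS pH 7.4 served as negative control. Peritoneal fluid was collected 3 h after first administration. Total leukocytes were counted in a Neubauer chamber. Slides were methanol-fixed 5 min and Giemsa-stained 15–20 min; 100 cells were counted per slide. Three experiments on different days; mean ± SD; ANOVA/Tukey.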

[2] = system: extrinsic pathway and common pathways of the coagulation cascade (plasma); test: Prothrombin time test; type: biochemical, human; settings: control 15 ± 2 s
[3] = system: initiation or propagation pathway of the coagulation cascade (plasma); test: Activated partial thromboplastin time; type: biochemical, human; settings: control 41.3 ± 0.7 s
[4] = system: calcium-dependent coagulation cascade factors (plasma); test: Plasma recalcification time test; type: biochemical, human; settings: control 196.9 ± 9 s
Summary of the method: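 Pooled citrated plasma from healthy donors (100 µL) was incubated with saline or test compound for 10 min at 37 °C. CaCl₂ was added (12.5 mM final) and clotting time recorded in a coagulometer. Mean ± SEM.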

[5] = system: platelet-rich plasma (PRP); settings: 1 µM, ADP 15 µM
[6] = pretreatment, then carrageenan 10 mg/kg 1 h later
[7] = substance alone, 10 mg/kg as printed, differential count of 100 cells

**Q.** Which “increase in paw edema compared to the saline group” value (ATP-induced paw edema) does the source give for `Nc1ncnc2c1ncn2[C@@H]1O[C@H](COP(=O)(O)OP(=O)(O)OP(=O)(O)O)[C@@H](O)[C@H]1O` [ATP] here?
**A.** Its value is 30%.

**Q.** And the EC50 (P2X7R)?
**A.** The EC50 was at least 100 µM.

**Q.** Which results are given for `C[C@@H]1C[C@H]2[C@@H]3CCC4=CC(=O)C=C[C@]4(C)[C@@]3(F)[C@@H](O)C[C@]2(C)[C@@]1(O)C(=O)CO` [dexamethasone]?
**A.** carrageenan-induced increase in white blood cells ([1]; dexamethasone 10 mg/kg i.p. pretreatment): reversed; % Mononuclear cells [1, 6]: 72 ± 9ª %; % Neutrophils [1, 6]: 27 ± 9ª^,g %; % Mononuclear cells [1, 7]: 90 ± 6ª %; % Neutrophils [1, 7]: 9 ± 7ª %

**Q.** With `COc1cc(S(=O)(=O)O)cc2cc(S(=O)(=O)O)c(NC(=O)c3ccc(C)c(NC(=O)c4cccc(NC(=O)Nc5cccc(C(=O)Nc6cc(C(=O)Nc7cc8c(OC)cc(S(=O)(=O)O)cc8cc7S(=O)(=O)O)ccc6C)c5)c4)c3)cc12` [NF770] as the molecule, how does the prothrombin time ([2]; 1 µM) read?
**A.** The prothrombin time was 15.5 ± 1 s.

**Q.** What about the prothrombin time ([2]; 10 µM) of the same molecule?
**A.** Its prothrombin time is 15.7 ± 1 s.

**Q.** And the “clotting time in the aPTT test” value ([3]; 1 µM)?
**A.** Its value is 40.9 ± 1 s.

**Q.** What about the “clotting time in the aPTT test” value ([3]; 10 µM) of the same molecule?
**A.** Its value is 42.2 ± 1 s.

**Q.** And the “plasma recalcification clotting time” value ([4]; 1 µM)?
**A.** Its value is 200.4 ± 12 s.

**Q.** And the “plasma recalcification clotting time” value ([4]; 10 µM)?
**A.** The value was 198 ± 8 s.

**Q.** For carrageenan, which “% Mononuclear cells” value [1, 7] is on record?
**A.** The value was 28 ± 8%.

**Q.** And the “% Neutrophils” value [1, 7]?
**A.** The value was 67 ± 10%.

**Q.** Which ADP-induced platelet aggregation [5] does the source give for `COC(=O)[C@H](c1ccccc1Cl)N1CCc2sccc2C1` [clopidogrel] here?
**A.** The ADP-induced platelet aggregation was “inhibited ADP-induced platelet aggregation”.

**Q.** For `O=C1CN=C(c2cccc(Br)c2)c2oc3ccccc3c2N1` [5-BDBD], which prothrombin time ([2]; 1 µM) is on record?
**A.** The prothrombin time was 15.4 ± 0.7 s.

**Q.** What about the prothrombin time ([2]; 10 µM) of the same molecule?
**A.** The prothrombin time was 15.7 ± 0.5 s.

**Q.** And the “clotting time in the aPTT test” value ([3]; 1 µM)?
**A.** Its value is 41.9 ± 0.6 s.

**Q.** What about the “clotting time in the aPTT test” value ([3]; 10 µM) of the same molecule?
**A.** Its value is 42.5 ± 0.8 s.

**Q.** What about the “plasma recalcification clotting time” value ([4]; 1 µM) of the same molecule?
**A.** The value was 204.6 ± 9 s.

**Q.** What about the “plasma recalcification clotting time” value ([4]; 10 µM) of the same molecule?
**A.** Its value is 195 ± 7 s.
